Assays:
[1] = tested on: Human immunodeficiency virus 1; experiment: Antiviral activity against 100 TCID50 wild-type Human immunodeficiency virus 1 3B infected in CEM cells assessed as inhibition of syncytia formation after 4 days by microscopic analysis; format: functional, organism-based; conditions: CCRF-CEM, 96 h
Method in brief: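 Human CEM cells (~3 × 10^5 cells/cm3) infected with 100 CCID50/mL HIV-1 IIIB and seeded into wells holding compound dilutions. After 4 days at 37 °C, giant-cell (syncytium) formation was scored microscopically. EC50 is the concentration inhibiting syncytia formation by 50%.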

[2] = Cytotoxicity against […]-activated human H9 cells on day 7 by MTT assay; format: cell-based
Method in brief: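 Uninfected PHA-P-activated PBMC and H9 cells exposed to graded compound concentrations. Viability by MTT on day 7. CC50 from quadratic fit of % viability against concentration; triplicates.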

[3] = tested on: Human immunodeficiency virus 1; experiment: Antiviral activity against HIV1 clade B isolate 2101 infected in human H9 cells assessed as inhibition of viral replication; format: functional, organism-based; conditions: Human immunodeficiency virus 1, clade B isolate 2101, H9
Method in brief: (§1)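 H9 cells infected with HIV-1 clinical isolates of clades A, B, C, D, A/E, F and G, in the presence of graded compound concentrations. EC50 is the concentration reducing viral replication by 50%.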

[4] = tested on: Human immunodeficiency virus 1; experiment: Antiviral activity against HIV1 clade B isolate 2056 infected in human H9 cells assessed as inhibition of viral replication; format: functional, organism-based; conditions: Human immunodeficiency virus 1, clade B isolate 2056, H9; method in brief: as §1
[5] = tested on: Human immunodeficiency virus 1; experiment: Antiviral activity against HIV1 clade C isolate 4110 infected in human H9 cells assessed as inhibition of viral replication; format: functional, organism-based; conditions: Human immunodeficiency virus 1, clade C isolate 4110, H9; method in brief: as §1
[6] = tested on: Human immunodeficiency virus 1; experiment: Antiviral activity against HIV1 clade A/E isolate 2165 infected in human H9 cells assessed as inhibition of viral replication; format: functional, organism-based; conditions: Human immunodeficiency virus 1, clade A/E isolate 2165, H9; method in brief: as §1
Hepatitis B virus [7] = experiment: Antiviral activity against Hepatitis B virus infected in human HuH7 cells assessed as reduction in viral DNA level treated day 3 to day 8 post transfection by real time quantitative PCR analysis; format: functional, organism-based; conditions: Huh-7
HeLa = experiment: Cytotoxicity against human HeLa cells up to 200 uM; format: cell-based
Method in brief: (§2)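 Uninfected confluent Vero, CrFK, HEL or HeLa cultures incubated with serial compound dilutions (up to 200 μM) for the same period as the antiviral assays. Minimal toxic concentration is the lowest giving microscopically detectable alteration of cell morphology.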

[8] = Cytotoxicity against feline kidney CRFK cells up to 200 uM; format: cell-based, Felis catus; conditions: cat; method in brief: as §2
Human alphaherpesvirus 1 [9] = experiment: Antiviral activity against Herpes simplex virus type 1 KOS infected in HEL cells assessed as inhibition of virus-induced cytopathic effect; format: functional, organism-based; conditions: Human alphaherpesvirus 1, KOS
Method in brief: (§3)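 Confluent HEL cell monolayers inoculated with 100 CCID50 of virus. Compounds added after a 1–2 h adsorption period. Virus-induced cytopathic effect scored microscopically at 3 days post infection as % of untreated controls. EC50 derived from graphical plots.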

Human alphaherpesvirus 1 [10] = experiment: Antiviral activity against TK-deficient and ACR-resistant Herpes simplex virus type 1 KOS infected in HEL cells assessed as inhibition of virus-induced cytopathic effect; format: functional, organism-based; conditions: Human alphaherpesvirus 1, KOS; method in brief: as §3
Human alphaherpesvirus 2 = experiment: Antiviral activity against Herpes simplex virus type 2 G infected in HEL cells assessed as inhibition of virus-induced cytopathic effect; format: functional, organism-based; conditions: Human alphaherpesvirus 2, strain G; method in brief: as §3
[11] = Half life of the compound in complete culture medium by HPLC analysis; format: physicochemical
Method in brief: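 Compound diluted to 0.1 mM final in RPMI-1640 with 10% heat-inactivated FCS and incubated at 37 °C up to 24 h. Timed aliquots frozen at −80 °C, then analysed by reverse-phase HPLC with on-line filtration: C18 column, triethylammonium bicarbonate pH 7.5/acetonitrile gradient, detection at 260 nm. Half-life calculated.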

[12] = Stability of compound in presence of CEM-SS cell extract assessed as compound degradation after 24 hrs by HPLC analysis; format: physicochemical; conditions: human, read-out: Activity
Method in brief: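 Compound diluted to 0.1 mM final in one of two media and incubated at 37 °C: RPMI-1640 with 10% heat-inactivated FCS, or CEM-SS cell extract (soluble proteins 3 mg/mL in 10 mM Tris-HCl pH 7.4, 140 mM KCl). Aliquots were taken over time, frozen at −80 °C, then run on C18 reverse-phase HPLC with on-line filtration, TEAB/acetonitrile gradient and 260 nm detection. Degradation products were identified by co-injection.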

Hepatitis B virus [13] = experiment: Ratio EC50 for PMEA to compound for Hepatitis B virus infected in human HepAD38 cells assessed as reduction in viral DNA level after 6 days by real time quantitative PCR analysis; format: functional
[14] = tested on: Human immunodeficiency virus 1; experiment: Ratio EC50 for PMEA to compound for HIV1 clade A isolate 4113 infected in human H9 cells assessed as inhibition of viral replication; format: functional
Method in brief: (§4)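 Ratio computed as EC50 of PMEA divided by EC50 of the test compound, both measured against the same clinical isolate in H9 cells.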

[15] = tested on: Human immunodeficiency virus 1; experiment: Ratio EC50 for PMEA to compound for HIV1 clade B isolate 2101 infected in human H9 cells assessed as inhibition of viral replication; format: functional; method in brief: as §4
[16] = tested on: Human immunodeficiency virus 1; experiment: Ratio EC50 for PMEA to compound for HIV1 clade B isolate 2056 infected in human H9 cells assessed as inhibition of viral replication; format: functional; method in brief: as §4
[17] = tested on: Human immunodeficiency virus 1; experiment: Ratio EC50 for PMEA to compound for HIV1 clade C isolate 2914 infected in human H9 cells assessed as inhibition of viral replication; format: functional; method in brief: as §4
[18] = tested on: Human immunodeficiency virus 1; experiment: Ratio EC50 for PMEA to compound for HIV1 clade C isolate 4110 infected in human H9 cells assessed as inhibition of viral replication; format: functional; method in brief: as §4
[19] = tested on: Human immunodeficiency virus 1; experiment: Ratio EC50 for PMEA to compound for HIV1 clade A/E isolate 2165 infected in human H9 cells assessed as inhibition of viral replication; format: functional; method in brief: as §4
[20] = tested on: Human immunodeficiency virus 1; experiment: Ratio EC50 for PMEA to compound for HIV1 clade F isolate 2338 infected in human H9 cells assessed as inhibition of viral replication; format: functional; method in brief: as §4
[21] = tested on: Human immunodeficiency virus 1; experiment: Ratio EC50 for PMEA to compound for HIV1 clade G isolate 3187 infected in human H9 cells assessed as inhibition of viral replication; format: functional
[22] = tested on: Human immunodeficiency virus 1; experiment: Ratio EC50 for PMPA to compound for HIV1 clade A isolate 4113 infected in human H9 cells assessed as inhibition of viral replication; format: functional
[23] = tested on: Human immunodeficiency virus 1; experiment: Ratio EC50 for PMPA to compound for HIV1 clade B isolate 2101 infected in human H9 cells assessed as inhibition of viral replication; format: functional
[24] = tested on: Human immunodeficiency virus 1; experiment: Ratio EC50 for PMPA to compound for HIV1 clade B isolate 2056 infected in human H9 cells assessed as inhibition of viral replication; format: functional
[25] = tested on: Human immunodeficiency virus 1; experiment: Ratio EC50 for PMPA to compound for HIV1 clade B isolate 1722 infected in human H9 cells assessed as inhibition of viral replication; format: functional
[26] = tested on: Human immunodeficiency virus 1; experiment: Ratio EC50 for PMPA to compound for HIV1 clade C isolate 2914 infected in human H9 cells assessed as inhibition of viral replication; format: functional
[27] = tested on: Human immunodeficiency virus 1; experiment: Ratio EC50 for PMPA to compound for HIV1 clade C isolate 4110 infected in human H9 cells assessed as inhibition of viral replication; format: functional
[28] = tested on: Human immunodeficiency virus 1; experiment: Ratio EC50 for PMPA to compound for HIV1 clade D isolate 1649 infected in human H9 cells assessed as inhibition of viral replication; format: functional
[29] = tested on: Human immunodeficiency virus 1; experiment: Ratio EC50 for PMPA to compound for HIV1 clade F isolate 2338 infected in human H9 cells assessed as inhibition of viral replication; format: functional

Nc1ncnc2c1ncn2CCOCP(=O)([O-])[S-].[Na+].[Na+] (centres undefined)
EC50 [1]: 16 µM
CC50 at 7 day [2]: > 30 µM
EC50 [3]: 0.49 µM
EC50 [4]: 3.41 µM
EC50 [5]: 0.45 µM
EC50 [6]: 0.3 µM
EC50 (Hepatitis B virus [7]): 4.5 µM
Activity (HeLa): Non-toxic
Activity [8]: Non-toxic
EC50 (Human alphaherpesvirus 1 [9]): 40 µM
EC50 (Human alphaherpesvirus 1 [10]): 24 µM
EC50 (Human alphaherpesvirus 2): 24 µM
half-life [11]: > 24 h
metabolised at 24 h [12]: < 1%
Ratio EC50 (Hepatitis B virus [13]): 1.5
Ratio EC50 [14]: 10.8
Ratio EC50 [15]: 7.16
Ratio EC50 [16]: 0.29
Ratio EC50 [17]: 2.96
Ratio EC50 [18]: 6
Ratio EC50 [19]: 1.06
Ratio EC50 [20]: 0.86
Ratio EC50 [21]: 0.25

C[C@H](Cn1cnc2c(N)ncnc21)OCP(=O)([O-])[S-].[Na+].[Na+] (some centres undefined)
EC50 [1]: 14 µM
CC50 at 7 day [2]: > 100 µM
EC50 [3]: 0.47 µM
EC50 [4]: 0.45 µM
EC50 [5]: 0.54 µM
EC50 [6]: 0.34 µM
Activity (HeLa): Non-toxic
Activity [8]: Non-toxic
EC50 (Human alphaherpesvirus 1 [9]): 169 µM
EC50 (Human alphaherpesvirus 1 [10]): 80 µM
EC50 (Human alphaherpesvirus 2): 48 µM
half-life [11]: > 24 h
Ratio EC50 [22]: 1.25
metabolised at 24 h [12]: < 1%
Ratio EC50 [23]: 0.51
Ratio EC50 [24]: 2.77
Ratio EC50 [25]: 1.35
Ratio EC50 [26]: 0.89
Ratio EC50 [27]: 1.54
Ratio EC50 [28]: 0.14
Ratio EC50 [29]: 0.2

From ChEMBL document CHEMBL1828528, “Acyclic nucleoside thiophosphonates as potent inhibitors of HIV and HBV replication” (Eur J Med Chem, 2011)
